From ChEMBL document CHEMBL1772980, “Synthesis and evaluation of new furanyl and thiophenyl azoles as antileishmanial agents” (Eur J Med Chem, 2011)
Active and inactive are the calls of the source. No cut-off for these calls is given here.

Columns and labels:
Leishmania donovani [1] = test: Antipromastigote activity against Leishmania donovani MHOM/IN/80/Dd8 promastigotes assessed as luciferase activity of viable cells at 20 uM after 72 hrs by luminometry; type: functional; conditions: MHOM/IN/80/Dd8, 72 h
Procedure, shortened: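 Late-log luciferase-transfected promastigotes were seeded at 5 × 10⁵ per well in medium 199 with parallel DMSO dilutions as controls. After incubation, a suspension aliquot was mixed 1:1 with Steady Glo reagent and luminescence read as RLU. Percentage inhibition = (N − n) × 100/N, where N is mean control RLU and n is mean treated RLU.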

Leishmania donovani [2] = test: Antiamastigote activity against Leishmania donovani MHOM/IN/80/Dd8 amastigotes infected in mouse macrophage at 40 uM after 72 hrs by luciferase reporter gene assay; type: functional, organism-based
Leishmania donovani [3] = test: Antiamastigote activity against Leishmania donovani MHOM/IN/80/Dd8 amastigotes infected in mouse macrophage after 72 hrs by luciferase reporter gene assay; type: functional, organism-based; conditions: MHOM/IN/80/Dd8, 72 h
Procedure, shortened: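 Mouse J-774A.1 macrophages were seeded at 4 × 10⁴ cells/well in RPMI-1640 with 10% foetal calf serum, 37 °C, CO₂, for 24 h. They were then infected with stationary-phase luciferase-expressing promastigotes at 4 × 10⁵/well. Compounds were added in dilutions starting from 40 and incubated 72 h at 37 °C. Medium was replaced by PBS plus Steady Glo, luminescence read as RLU, and IC50 fitted by four-parameter Hill regression.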

[4] = Cytotoxicity against mouse J774A1 cells assessed as cell viability after 72 hrs by MTT assay; type: cell-based, J774.A1
[5] = Selectivity index, ratio of CC50 for mouse J774A.1 cells to IC50 for Leishmania donovani MHOM/IN/80/Dd8 amastigotes; type: functional

SMILES | inhibition (Leishmania donovani [2]) | IC50 (Leishmania donovani [3]) [µM] | inhibition at 20 µM (Leishmania donovani [1]) [%] | CC50 at 72 h [4] [µM] | Selectivity Index [5]
Clc1ccc(COC(CCn2cncn2)c2cccs2)c(Cl)c1 (centres undefined) | inactive | – | 97.1 | – | –
Clc1cccc(COC(CCn2ccnc2)c2ccco2)c1 (centres undefined) | – | 3.04 | 100 | 60.2 | 19.8
Clc1ccc(COC(CCn2ccnc2)c2ccco2)c(Cl)c1 (centres undefined) | – | 5.15 | 91.8 | 56.2 | 10.9
Fc1ccc(F)c(COC(CCn2cncn2)c2cccs2)c1 (centres undefined) | inactive | – | 94.8 | – | –
Fc1ccc(F)c(COC(CCn2cncn2)c2ccco2)c1 (centres undefined) | inactive | – | 98.5 | – | –
Fc1ccc(F)c(COC(CCn2ccnc2)c2ccco2)c1 (centres undefined) | – | 5.35 | 99 | 30.9 | 5.77
Clc1ccc(COC(CCn2ccnc2)c2cccs2)c(Cl)c1 (centres undefined) | – | 5.26 | 87.8 | 29.7 | 5.65
Clc1cccc(COC(CCn2cncn2)c2cccs2)c1 (centres undefined) | – | 8.04 | 80.6 | 15.6 | 1.93
Fc1ccc(COC(CCn2ccnc2)c2ccco2)c(F)c1 (centres undefined) | – | 4.2 | 95.5 | 28.8 | 6.86

The next lines start with results.

inhibition (Leishmania donovani [2]) | IC50 (Leishmania donovani [3]) [µM] | SMILES | inhibition at 20 µM (Leishmania donovani [1]) [%] | CC50 at 72 h [4] [µM] | Selectivity Index [5]
inactive | – | Clc1ccc(Cl)c(COC(CCn2cncn2)c2cccs2)c1 (centres undefined) | 97.3 | – | –
– | 7.35 | Fc1ccc(F)c(COC(CCn2ccnc2)c2cccs2)c1 (centres undefined) | 86.8 | 15.1 | 2.05
– | 5.14 | Clc1cccc(COC(CCn2ccnc2)c2cccs2)c1 (centres undefined) | 100 | 46 | 8.93
– | 6.75 | Clc1ccc(Cl)c(COC(CCn2ccnc2)c2cccs2)c1 (centres undefined) | 85.9 | 18 | 2.66
– | 6 | Clc1ccc(COC(Cn2ccnc2)c2ccc(Cl)cc2Cl)c(Cl)c1 (centres undefined) [MICONAZOLE] | 100 | 9.93 | 1.66
– | 4.03 | Clc1ccc(Cl)c(COC(CCn2ccnc2)c2ccco2)c1 (centres undefined) | 96 | 37.6 | 7.15
– | 7.81 | Fc1ccc(COC(CCn2ccnc2)c2cccs2)c(F)c1 (centres undefined) | 90.6 | 34.4 | 4.4
inactive | – | Clc1ccc(COC(CCn2cncn2)c2ccco2)c(Cl)c1 (centres undefined) | 97.8 | – | –
inactive | – | Fc1ccc(COC(CCn2cncn2)c2ccco2)c(F)c1 (centres undefined) | 90.5 | – | –
– | 7.36 | Clc1cccc(COC(CCn2cncn2)c2ccco2)c1 (centres undefined) | 97.5 | 18.6 | 3.17
inactive | – | Fc1ccc(COC(CCn2cncn2)c2cccs2)c(F)c1 (centres undefined) | 92 | – | –
– | 9.39 | Clc1ccc(Cl)c(COC(CCn2cncn2)c2ccco2)c1 (centres undefined) | 94.5 | 28.9 | 3.08
– | 13.4 | CCCCCCCCCCCCCCCCOP(=O)([O-])OCC[N+](C)(C)C [MILTEFOSINE] | 99.9 | 3.23 | 0.24
